{"data": "Published values gathered from unrelated publications", "target": "Dual serine/threonine and tyrosine protein kinase (DSTYK, Homo sapiens, UniProt Q6XUX3)", "Residues used in one study (Q6XUX3 1-929)": "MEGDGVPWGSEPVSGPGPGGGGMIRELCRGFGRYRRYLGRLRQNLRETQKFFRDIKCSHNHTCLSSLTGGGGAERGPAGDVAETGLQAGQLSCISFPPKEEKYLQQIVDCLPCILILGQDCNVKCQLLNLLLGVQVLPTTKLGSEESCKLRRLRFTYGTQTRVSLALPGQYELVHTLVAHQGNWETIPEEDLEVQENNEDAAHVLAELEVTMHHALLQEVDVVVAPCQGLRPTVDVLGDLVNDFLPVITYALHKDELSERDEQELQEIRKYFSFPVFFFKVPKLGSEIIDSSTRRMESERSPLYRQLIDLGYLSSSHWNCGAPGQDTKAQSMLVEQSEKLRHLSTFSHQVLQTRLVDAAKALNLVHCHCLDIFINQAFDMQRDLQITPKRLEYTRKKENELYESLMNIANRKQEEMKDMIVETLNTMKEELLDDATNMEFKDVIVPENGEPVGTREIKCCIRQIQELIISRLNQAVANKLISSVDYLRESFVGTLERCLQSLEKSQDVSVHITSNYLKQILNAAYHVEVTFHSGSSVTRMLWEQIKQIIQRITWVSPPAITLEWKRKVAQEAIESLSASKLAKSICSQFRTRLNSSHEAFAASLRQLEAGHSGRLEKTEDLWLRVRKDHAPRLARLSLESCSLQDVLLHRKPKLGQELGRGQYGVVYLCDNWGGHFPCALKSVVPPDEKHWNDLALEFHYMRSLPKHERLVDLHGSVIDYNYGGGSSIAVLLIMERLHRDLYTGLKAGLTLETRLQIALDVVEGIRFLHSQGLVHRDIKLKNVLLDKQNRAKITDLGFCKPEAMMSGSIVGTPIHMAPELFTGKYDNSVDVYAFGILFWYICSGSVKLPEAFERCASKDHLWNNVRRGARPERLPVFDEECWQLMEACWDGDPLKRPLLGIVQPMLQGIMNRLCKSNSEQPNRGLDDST", "note": "Each line is one published result; the experiments were not run side by side."}
{"SMILES": "COc1cnc(Nc2cccc(S(N)(=O)=O)c2)nc1N1CCN(c2ccccc2)CC1", "assay": "binding, competition with immobilised ligand", "conditions": "1 µM", "remaining binding": "100%"}
{"SMILES": "FC(F)(F)Oc1cccc(-c2cnc3ccc(-c4ccncc4)nn23)c1", "assay": "binding, competition with immobilised ligand", "conditions": "5 µM", "remaining binding": "49%"}
{"SMILES": "O=C(Nc1c[nH]nc1C(=O)NC1CCNCC1)c1cc(F)cc(F)c1", "assay": "binding, competition with immobilised ligand", "conditions": "1 µM", "remaining binding": "87%"}
{"SMILES": "C=CC(=O)N1CCC(C(=O)NCC(=O)N2CCN(c3nc(-c4cnc(N)nc4C(F)F)nc(N4CCOCC4)n3)CC2)CC1", "assay": "binding, competition with immobilised ligand", "conditions": "1 µM", "remaining binding": "72%"}
{"SMILES": "F[C@@H]1CCN(c2nccc(-c3cnn4ncccc34)n2)C1", "assay": "binding", "conditions": "1 µM", "remaining binding": "100%"}
{"SMILES": "CCOC(=O)c1cc2cc(-c3cc(C(=O)NCc4ccc(C(=O)O)cc4)nn3C)ccc2[nH]1", "assay": "cell-free assay, competition with immobilised ligand", "conditions": "0.1 µM", "remaining binding": "69%"}
{"SMILES": "C[C@@H](c1ccc(-n2cnc3c(N)ncnc32)cc1)N1CCc2nn(C)c(Cc3ccccc3)c2C1=O", "assay": "binding, competition with immobilised ligand", "conditions": "0.1 µM", "remaining binding": "58%"}
{"SMILES": "NS(=O)(=O)c1cc(NC(=O)Cc2ccccc2)ccc1Oc1cccc(Cl)c1", "assay": "cell-free assay, competition with immobilised ligand", "conditions": "1 µM", "remaining binding": "83%"}
{"SMILES": "c1cncc(-c2cccc(Nc3nccc(NC4CCCCC4)n3)c2)c1", "assay": "binding, competition with immobilised ligand", "conditions": "10 µM", "remaining binding": "75%"}
{"SMILES": "CN(C)c1ncnc(-c2ccc3nc(Nc4cc(CN5CCN(C(=O)CC(F)(F)F)CC5)ccn4)[nH]c3c2)c1Cl", "assay": "cell-free assay, competition with immobilised ligand", "conditions": "1 µM", "remaining binding": "95%"}
{"SMILES": "N[C@H]1CCN(c2nccc(-c3cnn4ncccc34)n2)C1", "assay": "binding", "conditions": "1 µM", "remaining binding": "100%"}
{"SMILES": "O=C(c1ccc(Nc2ncc(Cl)c(-c3ccc(Cl)s3)n2)cc1)N1CCC(N2CCCC2)CC1", "assay": "binding, competition with immobilised ligand", "conditions": "1 µM", "remaining binding": "14%"}
{"SMILES": "COc1ccnn2ncc(-c3ccnc(N(C)C)n3)c12", "assay": "binding", "conditions": "1 µM", "remaining binding": "100%"}
{"SMILES": "O=C(NCCCN1CCOCC1)c1ccc(Nc2ncc(Cl)c(-c3ccc(Cl)s3)n2)cc1", "assay": "binding, competition with immobilised ligand", "conditions": "1 µM", "remaining binding": "89%"}
{"SMILES": "c1cnn2ncc(-c3ccnc(N4CCC45COC5)n3)c2c1", "assay": "binding", "conditions": "1 µM", "remaining binding": "79%"}
{"SMILES": "CC(C)(O)c1cncc(-c2nc3ccc(F)cc3n2C2CC2)c1", "assay": "cell-free assay, competition with immobilised ligand", "conditions": "1 µM", "remaining binding": "100%"}
{"SMILES": "C[C@H]1CCN(c2nccc(-c3cnn4ncccc34)n2)C1", "assay": "binding", "conditions": "1 µM", "remaining binding": "94%"}
{"SMILES": "O=C(NCc1ncc(C(F)(F)F)cc1Cl)c1ccc2c(c1)C1(CCS(=O)(=O)CC1)[C@@H](C1CC1)N2S(=O)(=O)c1ccc(F)cc1", "assay": "cell-free assay, competition with immobilised ligand", "conditions": "1 µM", "remaining binding": "78%"}
{"SMILES": "CN(c1nccc(-c2cnn3ncccc23)n1)C1CC1", "assay": "binding", "conditions": "1 µM", "remaining binding": "98%"}
{"SMILES": "CN(C)C(=O)Cn1cc(-c2nc(C3(c4ccc(-c5cnc(N)nc5)cc4)CC3)no2)cn1", "assay": "cell-free assay, competition with immobilised ligand", "conditions": "1 µM", "remaining binding": "94%"}
{"SMILES": "CN(C)c1nccc(-c2cnn3ncccc23)n1", "assay": "binding", "conditions": "1 µM", "remaining binding": "96%"}
{"SMILES": "O=C(c1ccc(Nc2ncc(Cl)c(-c3cc4ccccc4s3)n2)cc1)N1CCC(N2CCCC2)CC1", "assay": "binding, competition with immobilised ligand", "conditions": "1 µM", "remaining binding": "32%"}
